# Data from ChEMBL document CHEMBL1833921, “Synthesis and biological evaluation of phenstatin metabolites” (Bioorg Med Chem, 2011).
# Columns and labels:
# HT-29 = assay: Cytotoxicity against human HT29 cells after 48 hrs by sulforhodamine B assay; assay type: functional; conditions: HT-29, 48 h
# A549 [1] = assay: Cytotoxicity against human A549 cells after 48 hrs by sulforhodamine B assay; assay type: functional; conditions: A549, 48 h
# HL-60 = assay: Cytotoxicity against human HL60 cells after 48 hrs by sulforhodamine B assay; assay type: functional; conditions: HL-60, 48 h
# MCF7 [2] = assay: Cytotoxicity against human MCF7 cells after 48 hrs by sulforhodamine B assay; assay type: functional; conditions: MCF7, 48 h
# SF-295 [3] = assay: Cytotoxicity against human SF295 cells after 48 hrs by sulforhodamine B assay; assay type: functional; conditions: SF-295, 48 h
# DU-145 [4] = assay: Cytotoxicity against human DU145 cells after 48 hrs by sulforhodamine B assay; assay type: functional; conditions: DU-145, 48 h
# A498 = assay: Cytotoxicity against human A498 cells after 48 hrs by sulforhodamine B assay; assay type: functional; conditions: A498, 48 h
# OVCAR-3 [5] = assay: Cytotoxicity against human OVCAR3 cells after 48 hrs by sulforhodamine B assay; assay type: functional; conditions: OVCAR-3, 48 h
# COLO 205 [6] = assay: Cytotoxicity against human COLO205 cells after 48 hrs by sulforhodamine B assay; assay type: functional; conditions: COLO 205, 48 h
# NCI-H460 [7] = assay: Cytotoxicity against human NCI-H460 cells after 48 hrs by sulforhodamine B assay; assay type: functional; conditions: NCI-H460, 48 h
# [8] = Inhibition of bovine brain tubulin polymerization after 30 mins by turbidimetry analysis; design: species or system Bos taurus
# Method in brief: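 Lyophilized bovine brain tubulin (97%) reconstituted to 5 mg/mL in 80 mM PIPES pH 6.9, 2 mM MgCl₂, 0.5 mM EGTA, 1.0 mM GTP and 5% glycerol. Compound in DMSO was added to this solution in a quartz cuvette at 0 °C. Assembly was followed as the rise in absorbance at 340 nm at 37 °C. IC₅₀ is the molar concentration halving the extent of assembly after 30 min.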
# [9] = Solubility in water; assay type: physicochemical; conditions: buffer
# MDA-MB-468 = assay: Cytotoxicity against human MDA-MB-468 cells assessed as growth inhibition at 10^-5 M after 48 hrs by sulforhodamine B assay; assay type: functional; conditions: MDA-MB-468, 48 h, read-out: GI
# Hs-578T = assay: Cytotoxicity against human HS578T cells assessed as growth inhibition at 10^-5 M after 48 hrs by sulforhodamine B assay; assay type: functional; conditions: read-out: GI
# MDA-MB-231 = assay: Cytotoxicity against human MDA-MB-231/ATCC cells assessed as growth inhibition at 10^-5 M after 48 hrs by sulforhodamine B assay; assay type: functional; conditions: MDA-MB-231, 48 h, read-out: GI
# MCF7 [10] = assay: Cytotoxicity against human MCF7 cells assessed as growth inhibition at 10^-5 M after 48 hrs by sulforhodamine B assay; assay type: functional; conditions: MCF7, 48 h, read-out: GI
# SF-539 = assay: Cytotoxicity against human SF539 cells assessed as growth inhibition at 10^-5 M after 48 hrs by sulforhodamine B assay; assay type: functional; conditions: SF-539, 48 h, read-out: GI
# SF-295 [11] = assay: Cytotoxicity against human SF295 cells assessed as growth inhibition at 10^-5 M after 48 hrs by sulforhodamine B assay; assay type: functional; conditions: SF-295, 48 h, read-out: GI
# SF-268 = assay: Cytotoxicity against human SF268 cells assessed as growth inhibition at 10^-5 M after 48 hrs by sulforhodamine B assay; assay type: functional; conditions: SF-268, 48 h, read-out: GI
# DU-145 [12] = assay: Cytotoxicity against human DU145 cells assessed as growth inhibition at 10^-5 M after 48 hrs by sulforhodamine B assay; assay type: functional; conditions: DU-145, 48 h, read-out: GI
# UO-31 = assay: Cytotoxicity against human UO31 cells assessed as growth inhibition at 10^-5 M after 48 hrs by sulforhodamine B assay; assay type: functional; conditions: UO-31, 48 h, read-out: GI
# SN12C = assay: Cytotoxicity against human SN12C cells assessed as growth inhibition at 10^-5 M after 48 hrs by sulforhodamine B assay; assay type: functional; conditions: read-out: GI
# RXF 393 = assay: Cytotoxicity against human RXF393 cells assessed as growth inhibition at 10^-5 M after 48 hrs by sulforhodamine B assay; assay type: functional; conditions: RXF 393, 48 h, read-out: GI
# CAKI-1 = assay: Cytotoxicity against human Caki1 cells assessed as growth inhibition at 10^-5 M after 48 hrs by sulforhodamine B assay; assay type: functional; conditions: CAKI-1, 48 h, read-out: GI
# SK-OV-3 = assay: Cytotoxicity against human SKOV3 cells assessed as growth inhibition at 10^-5 M after 48 hrs by sulforhodamine B assay; assay type: functional; conditions: SK-OV-3, 48 h, read-out: GI
# NCI/ADR-RES = assay: Cytotoxicity against human NCI/ADR-RES cells assessed as growth inhibition at 10^-5 M after 48 hrs by sulforhodamine B assay; assay type: functional; conditions: read-out: GI
# OVCAR-5 = assay: Cytotoxicity against human OVCAR5 cells assessed as growth inhibition at 10^-5 M after 48 hrs by sulforhodamine B assay; assay type: functional; conditions: OVCAR-5, 48 h, read-out: GI
# OVCAR-4 = assay: Cytotoxicity against human OVCAR4 cells assessed as growth inhibition at 10^-5 M after 48 hrs by sulforhodamine B assay; assay type: functional; conditions: OVCAR-4, 48 h, read-out: GI
# OVCAR-3 [13] = assay: Cytotoxicity against human OVCAR3 cells assessed as growth inhibition at 10^-5 M after 48 hrs by sulforhodamine B assay; assay type: functional; conditions: OVCAR-3, 48 h, read-out: GI
# UACC-62 = assay: Cytotoxicity against human UACC62 cells assessed as growth inhibition at 10^-5 M after 48 hrs by sulforhodamine B assay; assay type: functional; conditions: UACC-62, 48 h, read-out: GI
# SK-MEL-28 = assay: Cytotoxicity against human SK-MEL-28 cells assessed as growth inhibition at 10^-5 M after 48 hrs by sulforhodamine B assay; assay type: functional; conditions: SK-MEL-28, 48 h, read-out: GI
# SK-MEL-2 = assay: Cytotoxicity against human SK-MEL-2 cells assessed as growth inhibition at 10^-5 M after 48 hrs by sulforhodamine B assay; assay type: functional; conditions: SK-MEL-2, 48 h, read-out: GI
# MDA-MB-435 = assay: Cytotoxicity against human MDA-MB-435 cells assessed as growth inhibition at 10^-5 M after 48 hrs by sulforhodamine B assay; assay type: functional; conditions: MDA-MB-435, 48 h, read-out: GI
# M14 = assay: Cytotoxicity against human M14 cells assessed as growth inhibition at 10^-5 M after 48 hrs by sulforhodamine B assay; assay type: functional; conditions: M14, 48 h, read-out: GI
# KM12 = assay: Cytotoxicity against human KM12 cells assessed as growth inhibition at 10^-5 M after 48 hrs by sulforhodamine B assay; assay type: functional; conditions: KM12, 48 h, read-out: GI
# HCT-15 = assay: Cytotoxicity against human HCT15 cells assessed as growth inhibition at 10^-5 M after 48 hrs by sulforhodamine B assay; assay type: functional; conditions: HCT-15, 48 h, read-out: GI
# HCT-116 = assay: Cytotoxicity against human HCT116 cells assessed as growth inhibition at 10^-5 M after 48 hrs by sulforhodamine B assay; assay type: functional; conditions: HCT-116, 48 h, read-out: GI
# HCC 2998 = assay: Cytotoxicity against human HCC2998 cells assessed as growth inhibition at 10^-5 M after 48 hrs by sulforhodamine B assay; assay type: functional; conditions: HCC 2998, 48 h, read-out: GI
# COLO 205 [14] = assay: Cytotoxicity against human COLO205 cells assessed as growth inhibition at 10^-5 M after 48 hrs by sulforhodamine B assay; assay type: functional; conditions: COLO 205, 48 h, read-out: GI
# NCI-H522 = assay: Cytotoxicity against human NCI-H522 cells assessed as growth inhibition at 10^-5 M after 48 hrs by sulforhodamine B assay; assay type: functional; conditions: NCI-H522, 48 h, read-out: GI
# NCI-H460 [15] = assay: Cytotoxicity against human NCI-H460 cells assessed as growth inhibition at 10^-5 M after 48 hrs by sulforhodamine B assay; assay type: functional; conditions: NCI-H460, 48 h, read-out: GI
# NCI-H322M = assay: Cytotoxicity against human NCI-H322M cells assessed as growth inhibition at 10^-5 M after 48 hrs by sulforhodamine B assay; assay type: functional; conditions: read-out: GI
# EKVX = assay: Cytotoxicity against human EKVX cells assessed as growth inhibition at 10^-5 M after 48 hrs by sulforhodamine B assay; assay type: functional; conditions: read-out: GI
# A549 [16] = assay: Cytotoxicity against human A549/ATCC cells assessed as growth inhibition at 10^-5 M after 48 hrs by sulforhodamine B assay; assay type: functional; conditions: A549, 48 h, read-out: GI
# K562 = assay: Cytotoxicity against human K562 cells assessed as growth inhibition at 10^-5 M after 48 hrs by sulforhodamine B assay; assay type: functional; conditions: K562, 48 h, read-out: GI
# HL-60(TB) = assay: Cytotoxicity against human HL-60(TB) cells assessed as growth inhibition at 10^-5 M after 48 hrs by sulforhodamine B assay; assay type: functional; conditions: HL-60, 48 h, read-out: GI
# CCRF-CEM = assay: Cytotoxicity against human CCRF-CEM cells assessed as growth inhibition at 10^-5 M after 48 hrs by sulforhodamine B assay; assay type: functional; conditions: read-out: GI
smiles,measurement,setting,value
COc1ccc(C(=O)c2cc(OC)c(OC)c(OC)c2)cc1O [PHENSTATIN],GI50,HT-29,1800 nM
same,GI50,A549 [1],290 nM
same,GI50,HL-60,31 nM
same,GI50,MCF7 [2],34 nM
same,GI50,SF-295 [3],52 nM
same,GI50,DU-145 [4],34 nM
same,GI50,A498,380 nM
same,GI50,OVCAR-3 [5],2.3 nM
same,GI50,COLO 205 [6],4860 nM
same,GI50,NCI-H460 [7],5.7 nM
same,IC50,[8],15000 nM
same,solubility,[9],soluble
COc1ccc(C(=O)c2cc(OC)c(OC)c(OC)c2)cc1OP(=O)([O-])[O-].[Na+].[Na+],solubility,[9],soluble
COc1cc2c(c(O)c1OC)C(=O)c1cc(OC)c(OC)c(OC)c1C2=O,inhibition of growth at 10 µM,MDA-MB-468,22.4%
same,inhibition of growth at 10 µM,Hs-578T,16.9%
same,inhibition of growth at 10 µM,MDA-MB-231,21.3%
same,inhibition of growth at 10 µM,MCF7 [10],26.7%
same,inhibition of growth at 10 µM,SF-539,16.2%
same,inhibition of growth at 10 µM,SF-295 [11],37.9%
same,inhibition of growth at 10 µM,SF-268,22.2%
same,inhibition of growth at 10 µM,DU-145 [12],7.83%
same,inhibition of growth at 10 µM,UO-31,0%
same,inhibition of growth at 10 µM,SN12C,8.73%
same,inhibition of growth at 10 µM,RXF 393,2.66%
same,inhibition of growth at 10 µM,CAKI-1,7.07%
same,inhibition of growth at 10 µM,SK-OV-3,9.78%
same,inhibition of growth at 10 µM,NCI/ADR-RES,20.3%
same,inhibition of growth at 10 µM,OVCAR-5,7.52%
same,inhibition of growth at 10 µM,OVCAR-4,60.2%
same,inhibition of growth at 10 µM,OVCAR-3 [13],0%
same,inhibition of growth at 10 µM,UACC-62,6.13%
same,inhibition of growth at 10 µM,SK-MEL-28,15%
same,inhibition of growth at 10 µM,SK-MEL-2,0%
same,inhibition of growth at 10 µM,MDA-MB-435,16.9%
same,inhibition of growth at 10 µM,M14,0%
same,inhibition of growth at 10 µM,KM12,0%
same,inhibition of growth at 10 µM,HCT-15,0%
same,inhibition of growth at 10 µM,HCT-116,11.8%
same,inhibition of growth at 10 µM,HCC 2998,0%
same,inhibition of growth at 10 µM,COLO 205 [14],0%
same,inhibition of growth at 10 µM,NCI-H522,29.5%
same,inhibition of growth at 10 µM,NCI-H460 [15],9.33%
same,inhibition of growth at 10 µM,NCI-H322M,0%
same,inhibition of growth at 10 µM,EKVX,13.5%
same,inhibition of growth at 10 µM,A549 [16],26.1%
same,inhibition of growth at 10 µM,K562,0%
same,inhibition of growth at 10 µM,HL-60(TB),6.14%
same,inhibition of growth at 10 µM,CCRF-CEM,0%
same,IC50,[8],> 100000 nM
